Results of several laboratories.
Protocols differ between the studies behind these lines.
Target: Activin receptor type-1 (ACVR1, Homo sapiens, UniProt Q04771)
Sequence (Q04771 1-509, as in one of the studies): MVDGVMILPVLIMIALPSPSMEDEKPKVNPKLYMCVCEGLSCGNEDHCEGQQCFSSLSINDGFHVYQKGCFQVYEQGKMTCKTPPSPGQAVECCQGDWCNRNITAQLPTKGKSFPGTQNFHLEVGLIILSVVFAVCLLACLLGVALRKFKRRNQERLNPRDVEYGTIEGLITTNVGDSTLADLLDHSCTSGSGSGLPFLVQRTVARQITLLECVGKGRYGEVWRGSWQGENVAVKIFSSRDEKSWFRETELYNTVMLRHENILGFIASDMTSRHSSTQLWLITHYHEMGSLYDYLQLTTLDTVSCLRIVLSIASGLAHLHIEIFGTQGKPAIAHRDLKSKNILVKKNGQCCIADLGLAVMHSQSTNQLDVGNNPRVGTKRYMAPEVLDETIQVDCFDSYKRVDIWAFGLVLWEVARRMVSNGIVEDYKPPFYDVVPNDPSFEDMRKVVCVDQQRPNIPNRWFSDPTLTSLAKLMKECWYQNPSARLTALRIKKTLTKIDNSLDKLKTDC

Cc1cnc(NC2CCOCC2)nc1-n1cnc(C(=O)NC(CN)c2cc(F)cc(Cl)c2)c1 (centres unmarked)  remaining activity (enzyme activity; inhibitor; radiometric; 1 µM): 96%
Nc1cnc(N2CCc3cc(S(=O)(=O)Nc4c(F)cc(Cl)cc4F)cc(N4CCCC4=O)c32)nc1  remaining binding (cell-free assay; competition with immobilised ligand; 1 µM): 100%
Oc1cccc(-c2nc(N3CCOCC3)c3oc4ncccc4c3n2)c1  remaining signal (cell-free assay; 0.5 µM): 105%
Cc1ccc(NC(=O)c2ccc(C)c(C(F)(F)F)c2)cc1C#Cc1nn(C2CCC(O)CC2)c2ncnc(N)c12 (centres unmarked)  remaining signal (cell-free assay; 10 µM): 77%
CC(C)(C)c1nc(-c2cccc(NS(=O)(=O)c3c(F)cccc3F)c2F)c(-c2ccnc(N)n2)s1  remaining activity (enzyme activity; inhibitor; radiometric; 1 µM): 47%
Cn1cc(Cl)c2c(Oc3c(F)cc(Nc4cc(Cl)nc(N)n4)cc3F)ccnc21  remaining binding (cell-free assay; competition with immobilised ligand; 0.1 µM): 85%
Cn1c2c(c3ccc(Cl)c(Cl)c31)C(C#N)C1(CCNCC1)NC2=O (racemic)  ΔTm (thermal stability; DSF; 10 µM): -0.1 °C
O=C(O)[C@H]1[C@H](Cn2nnc3ccccc3c2=O)CC[C@@H]1C(=O)c1ccc(OCCC2CCOCC2)cc1  remaining binding (cell-free assay; competition with immobilised ligand; 1 µM): 100%
Cc1ccc(C(=O)Nc2ccc(CN3CCN(C)CC3)c(C(F)(F)F)c2)cc1C#Cc1cnc2cccnn12  remaining signal (cell-free assay; 23.5 nM): 100%
CC(=O)C1=C(C)N(c2cccc(C(F)(F)F)c2)C(=O)N[C@@H]1c1ccc(C#N)nc1  remaining binding (cell-free assay; competition with immobilised ligand; 1 µM): 74.5%
Cn1c2c(Cl)c(Cl)ccc2c2cn[nH]c(=O)c21  ΔTm (thermal stability; DSF; 10 µM): 3.3 °C
CCOc1cc(-c2nncn2C)ccc1Nc1ncc2cc(C)nc(NCC(C)(C)C)c2n1  inhibition (cell-free assay; TR-FRET; 1 µM): ≤ 15%
O=C1Nc2ccc(Cl)cc2C1=Cc1cc(Cl)c(O)c(Cl)c1  remaining signal (cell-free assay; 0.5 µM): 130%
Cc1sc(C(=O)NC2COC2)cc1-n1cc(NC(=O)Nc2c(F)cccc2Cl)cn1  remaining activity (enzyme activity; inhibitor; 10 µM): 108%
C#Cc1cccc(Nc2ncnc3cc(OCCOC)c(OCCOC)cc23)c1  remaining signal (cell-free assay; 0.5 µM): 101%
Cc1c(NC(=O)c2cc(C(N)=O)nc3cc(F)ccc23)c(C(F)(F)F)nn1Cc1ccc(C#N)cc1  remaining binding (cell-free assay; competition with immobilised ligand; 1 µM): 87%
Cn1c2c(Cl)c(Cl)ccc2c2cc(N)[nH]c(=O)c21  ΔTm (thermal stability; DSF; 10 µM): 3.2 °C
O=C(NS(=O)(=O)c1ccc(NCC2CCOCC2)c([N+](=O)[O-])c1)c1ccc(N2CCN(Cc3ccc(C(F)(F)F)cc3-c3ccc(Cl)cc3)CC2)cc1Oc1cnc2[nH]ccc2c1  remaining binding (cell-free assay; competition with immobilised ligand; 1 µM): 89%
CCC1(CC)NC(=O)c2c(c3ccc(Cl)c(Cl)c3n2C)C1C#N (centres unmarked)  ΔTm (thermal stability; DSF; 10 µM): 0.2 °C
Nc1ncnc2occ(-c3ccc(NC(=O)Nc4cc(C(F)(F)F)ccc4F)cc3)c12  remaining signal (cell-free assay; 20 µM): 72%
